Experimental findings from ChEMBL document CHEMBL3286367, “Synthesis of new class of spirocarbocycle derivatives by multicomponent domino reaction and their evaluation for antimicrobial, anticancer activity and molecular docking studies” (2014) are described below.

As usually defined, the MIC is the lowest concentration found to suppress growth.

For assay [1], the system named is Staphylococcus aureus. Briefly: Antimicrobial activity against Staphylococcus aureus MTCC 96 assessed as absence of visible growth after 24 hrs.
The test system of assay [2] is Staphylococcus aureus. Briefly: Antimicrobial activity against Staphylococcus aureus MTCC 96 assessed as zone of inhibition at 1 mg/disc after 24 hrs incubation by disc diffusion assay. In kind it is functional. Summed up: (§1)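 Inocula grown in Mueller Hinton broth for 24 h at 37 °C and swabbed onto Mueller Hinton agar. Discs carried 1 mg compound each and stood 30 min at room temperature before 24 h incubation at 37 °C. Solvent as negative control. Inhibition zones recorded in mm; experiment done twice.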
A general note: A growth-free zone around the sample is the usual read-out of agar diffusion tests.

The test system of assay [3] is Micrococcus luteus. Kind of assay: Antimicrobial activity against Micrococcus luteus MTCC 106 assessed as zone of inhibition at 1 mg/disc after 24 hrs incubation by disc diffusion assay. In kind it is functional. Summed up:
as §1

Assay [4] has as its system Malassezia pachydermatis. Kind of assay: Antifungal activity against Malassezia pachydermatis assessed as zone of inhibition at 1 mg/disc after 48 hrs incubation by disc diffusion assay. In kind it is functional. The gist of the method: (§2)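 Disc diffusion on Mueller Hinton agar with swabbed cultures, 1 mg compound per disc. Discs stood 30 min at room temperature for diffusion, then plates incubated 48 h at 28 °C. Solvent as negative control. Yeast pre-grown in Sabouraud dextrose broth at 28 °C for 48-72 h; filamentous fungal spores came from SDA slants grown 10 days at 28 °C. Zone diameters in mm; run twice.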

Assay [5] relates to Staphylococcus epidermidis. Briefly: Antimicrobial activity against Staphylococcus epidermidis MTCC 3615 assessed as zone of inhibition at 1 mg/disc after 24 hrs incubation by disc diffusion assay. In kind it is functional. Summed up:
as §1

For assay [6], the system named is Salmonella typhimurium. Kind of assay: Antimicrobial activity against Salmonella typhimurium MTCC 1251 assessed as zone of inhibition at 1 mg/disc after 24 hrs incubation by disc diffusion assay. It counts as functional, Salmonella enterica subsp. enterica serovar Typhimurium. Summed up:
as §1

Assay [7] concerns Klebsiella aerogenes. Briefly: Antimicrobial activity against Enterobacter aerogenes MTCC 111 assessed as absence of visible growth after 48 to 72 hrs. In kind it is functional.
Assay [8] relates to Micrococcus luteus. Kind of assay: Antimicrobial activity against Micrococcus luteus MTCC 106 assessed as absence of visible growth after 48 to 72 hrs. It counts as functional.
Assay [9] has as its system Candida albicans. Kind of assay: Antifungal activity against Candida albicans MTCC 227 assessed as zone of inhibition at 1 mg/disc after 48 hrs incubation by disc diffusion assay. It counts as functional. The gist of the method: as §2
The test system of assay [10] is Staphylococcus aureus. Briefly: Antimicrobial activity against methicillin-resistant Staphylococcus aureus assessed as absence of visible growth after 48 to 72 hrs. It counts as functional. Summed up:
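Broth two-fold serial dilution in 96-well plates, 1000 to 7.81 µg/mL, compound dissolved in DMSO (2%). Inoculum grown in Mueller Hinton broth 24 h at 37°C. Streptomycin positive control. 5 µl of tested broth plated on MHA; MIC is the lowest concentration inhibiting visible growth on agar.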

Assay [11] deals with Shigella flexneri. Kind of assay: Antimicrobial activity against Shigella flexneri MTCC 1457 assessed as zone of inhibition at 1 mg/disc after 24 hrs incubation by disc diffusion assay. In kind it is functional. The gist of the method: as §1
Assay [12] deals with Salmonella typhimurium. Kind of assay: Antimicrobial activity against Salmonella typhimurium MTCC 1251 assessed as absence of visible growth after 48 to 72 hrs. It counts as functional, Salmonella enterica subsp. enterica serovar Typhimurium. Particulars: Salmonella enterica.
Assay [13] relates to Staphylococcus epidermidis. Kind of assay: Antimicrobial activity against Staphylococcus epidermidis MTCC 3615 assessed as absence of visible growth after 48 to 72 hrs. In kind it is functional.
Assay [14] relates to Klebsiella pneumoniae. Briefly: Antimicrobial activity against Klebsiella pneumonia MTCC 109 assessed as zone of inhibition at 1 mg/disc after 24 hrs incubation by disc diffusion assay. In kind it is functional. The gist of the method:
as §1

Assay [15] has as its system Proteus vulgaris. Briefly: Antimicrobial activity against Proteus vulgaris MTCC 1771 assessed as zone of inhibition at 1 mg/disc after 24 hrs incubation by disc diffusion assay. In kind it is functional. Summed up:
as §1

Assay [16] has as its system Shigella flexneri. Briefly: Antimicrobial activity against Shigella flexneri MTCC 1457 assessed as absence of visible growth after 24 hrs.
Assay [17] relates to Klebsiella aerogenes. Briefly: Antimicrobial activity against Enterobacter aerogenes MTCC 111 assessed as zone of inhibition at 1 mg/disc after 24 hrs incubation by disc diffusion assay. In kind it is functional. Summed up:
as §1

Assay [18] deals with Klebsiella pneumoniae. Briefly: Antimicrobial activity against Klebsiella pneumonia MTCC 109 assessed as absence of visible growth after 48 to 72 hrs. In kind it is functional.
For assay [19], the system named is Proteus vulgaris. Briefly: Antimicrobial activity against Proteus vulgaris MTCC 1771 assessed as absence of visible growth after 24 hrs.
Assay [20] relates to Staphylococcus aureus. Briefly: Antimicrobial activity against methicillin-resistant Staphylococcus aureus assessed as zone of inhibition at 1 mg/disc after 24 hrs incubation by disc diffusion assay. In kind it is functional. Summed up: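 Inoculum grown in Mueller Hinton broth 24 h at 37°C, swabbed onto Mueller Hinton agar and dried 10 min. Discs loaded at 1 mg/disc, then 30 min at room temperature for diffusion. Plates incubated 24 h at 37°C. Solvent negative control; streptomycin positive control. Zone of inhibition read in mm; experiment done twice.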

Assay [21] has as its system A549. Briefly: Anticancer activity against human A549 cells assessed as cell growth inhibition at 5 ug/ml by MTT assay. The settings on record: read-out: GI. In kind it is functional. Summed up:
(§3)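 A549 cells kept in DMEM with 10% FBS, 2 mM L-glutamine, penicillin/streptomycin, pH 7.2. Seeded at 5000 cells/well in medium with compound at 5–50 µg/mL. Grown at 37 °C, 5% CO2. Medium then replaced by 1 mg/mL MTT for 4 h and formazan dissolved in DMSO. Absorbance read at 540 nm; three replicate experiments.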
A general note: Tetrazolium assays rely on reduction of a dye to a coloured formazan, in cell work by metabolically active cells.

Assay [22] has as its system Shigella flexneri. Kind of assay: Antimicrobial activity against Shigella flexneri MTCC 1457 assessed as absence of visible growth after 48 to 72 hrs. In kind it is functional.
In assay [23] the test system is Proteus vulgaris. Briefly: Antimicrobial activity against Proteus vulgaris MTCC 1771 assessed as absence of visible growth after 48 to 72 hrs. It counts as functional.
Assay [24] concerns A549. Kind of assay: Anticancer activity against human A549 cells assessed as cell growth inhibition at 10 ug/ml by MTT assay. In kind it is functional. Particulars: read-out: GI. Summed up: as §3
Assay [25] relates to A549. Kind of assay: Anticancer activity against human A549 cells assessed as cell growth inhibition at 40 ug/ml by MTT assay. Particulars: read-out: GI. In kind it is functional. Summed up: as §3
The subject of assay [26] is Staphylococcus aureus. Kind of assay: Antimicrobial activity against Staphylococcus aureus MTCC 96 assessed as absence of visible growth after 48 to 72 hrs. In kind it is functional.
For assay [27], the system named is Staphylococcus epidermidis. Kind of assay: Antimicrobial activity against Staphylococcus epidermidis MTCC 3615 assessed as absence of visible growth after 24 hrs.
Assay [28] relates to A549. Briefly: Anticancer activity against human A549 cells assessed as cell growth inhibition at 20 ug/ml by MTT assay. The settings on record: read-out: GI. It counts as functional. Summed up:
as §3

The test system of assay [29] is Klebsiella pneumoniae. Kind of assay: Antimicrobial activity against Klebsiella pneumonia MTCC 109 assessed as absence of visible growth after 24 hrs.
In assay [30] the test system is A549. Kind of assay: Anticancer activity against human A549 cells assessed as cell growth inhibition at 50 ug/ml by MTT assay. In kind it is functional. The settings on record: read-out: GI. The gist of the method: as §3
For assay [31], the system named is A549. Briefly: Anticancer activity against human A549 cells assessed as cell growth inhibition at 30 ug/ml by MTT assay. In kind it is functional. Particulars: read-out: GI. The gist of the method: as §3

Values after ≈ are worked out from the molar mass of the structure shown. Active and inactive are the calls of the source. The calls are words filed in the database; no cut-off is given here.

For the compound `N#CC1=C(N)[C@]2(C(=O)Nc3ccccc32)[C@@H](c2cccc3ccccc23)[C@@H]2CCCC=C12`, the inhibition result in assay [1], in assay [2], in assay [9], in assay [10], in [15] and in assay [19] was “inactive” in each case. Further, the inhibition entry in assay [20] was “inactive”. The “inhibition zone (IZ)” value in [3] turned out to be 10 mm; in [4], 9 mm; in assay [5], 15 mm; in assay [6] it was 14 mm; in assay [11] it was 12 mm; in assay [14] it was 16 mm. Moreover, the “inhibition zone (IZ)” value in assay [17] came to 18 mm. The MIC in assay [7] turned out to be 125 µg/mL (≈ 299 µM); in [8] it was 250 µg/mL (≈ 599 µM); in [12], 250 µg/mL (≈ 599 µM); in assay [13], 125 µg/mL (≈ 299 µM); in [16] it was 500 µg/mL (≈ 1200 µM); in [18], 125 µg/mL (≈ 299 µM).
`Cc1ccc([C@H]2[C@@H]3CCCCC=C3C(C#N)=C(N)C23C(=O)c2ccccc2C3=O)cc1` (relative stereo): the “inhibition zone (IZ)” value amounted to 13 mm in assay [2]; 10 mm in assay [3]; 10 mm in assay [4]; 16 mm in [5]; 19 mm in [6]; 10 mm in assay [9]. The “inhibition zone (IZ)” value in assay [11] was 23 mm; in assay [14], 20 mm; in assay [15] it was 22 mm; in assay [17] it was 18 mm; in assay [20], 17 mm. The inhibition of growth at 5 µg/mL in assay [21] was 3.7%. Also, the MIC in assay [22] amounted to 62.5 µg/mL (≈ 153 µM); in assay [23], 62.5 µg/mL (≈ 153 µM); in [7], 125 µg/mL (≈ 306 µM); in [8], 250 µg/mL (≈ 612 µM); in assay [10], 125 µg/mL (≈ 306 µM); in assay [26] it was 250 µg/mL (≈ 612 µM). Further, the results for the MIC in assay [12], in assay [27] and in [29] were 125 µg/mL (≈ 306 µM), 250 µg/mL (≈ 612 µM) and 62.5 µg/mL (≈ 153 µM), respectively. The inhibition of growth at 10 µg/mL in assay [24] worked out at 10.5%. Besides, the inhibition of growth at 40 µg/mL in [25] was 46.6%. The inhibition of growth at 20 µg/mL in assay [28] was found to be 18.6%. The inhibition of growth at 50 µg/mL in assay [30] amounted to 59.6%. The inhibition of growth at 30 µg/mL in assay [31] is 30.8%.
In the case of `N#CC1=C(N)[C@]2(C(=O)Nc3ccccc32)[C@@H](c2ccc(Cl)cc2)[C@@H]2CCCC=C12`, the inhibition result in [1], in [2], in assay [10] and in [20] was “inactive” in each case. For the same compound, the “inhibition zone (IZ)” value in [3] came to 9 mm; in [4] it was 11 mm; in assay [5], 13 mm; in assay [6] it was 12 mm; in assay [9], 9 mm; in assay [11], 10 mm. In addition, the “inhibition zone (IZ)” value stood at 16 mm in assay [14], 17 mm in assay [15] and 10 mm in assay [17]. Further, the MIC in assay [23] worked out at 125 µg/mL (≈ 311 µM); in assay [7] it was 250 µg/mL (≈ 622 µM); in assay [8], 1000 µg/mL (≈ 2490 µM); in [12] it was 250 µg/mL (≈ 622 µM); in [13], 250 µg/mL (≈ 622 µM); in assay [16], 250 µg/mL (≈ 622 µM). Moreover, the MIC in [29] is 125 µg/mL (≈ 311 µM).
